Laboratory results: ChEMBL document CHEMBL4152320, “Discovery and development of novel salicylate synthase (MbtI) furanic inhibitors as antitubercular agents” (Eur J Med Chem, 2018)
≈ marks a conversion by molar mass, not a printed value. Calls of active or inactive are those of the source. The calls are words filed in the database; no cut-off is given here.

Legend:
[1] = tested on: Mycobacterium tuberculosis; test: Inhibition of Mycobacterium tuberculosis salicylate synthase expressed in Escherichia coli BL21(DE3) assessed as residual activity at 100 uM using chorismic acid as substrate in presence of NADH by l-lactic dehydrogenase enzyme coupled assay relative to control
[2] = Inhibition of Mycobacterium tuberculosis salicylate synthase expressed in Escherichia coli BL21(DE3) using chorismic acid as substrate in presence of NADH by l-lactic dehydrogenase enzyme coupled assay
Outline: (§1)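 IC50 at subsaturating chorismic acid (50 µM) via LDH-coupled NADH assay, 37 °C, 50 mM HEPES pH 8.0, 10 mM MgCl2, 10-20 µM MbtI; activity at varied inhibitor fitted to A[I] = A[0]×(1−[I]/([I]+IC50)). Aggregation controls run with BSA or Triton X-100 added (line 8 BSA, line 11 Triton).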

[3] = tested on: Mycobacterium tuberculosis; test: Inhibition of Mycobacterium tuberculosis salicylate synthase expressed in Escherichia coli BL21(DE3) using chorismic acid as substrate in presence of BSA by l-lactic dehydrogenase enzyme coupled assay; outline: as §1
[4] = Competitive inhibition of Mycobacterium tuberculosis salicylate synthase expressed in Escherichia coli BL21(DE3) using varying levels of chorismic acid as substrate in presence of NADH by l-lactic dehydrogenase enzyme coupled assay
Outline: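 Ki by competitive-inhibition fit of MbtI activity across varied CHA (10-500 µM range used for kinetics) and inhibitor levels (0, 5, 10, 20, 50, 100 µM). Coupled lactate dehydrogenase assay at 37 °C: 50 mM HEPES pH 8.0, 0.2 mM NADH, 10 mM MgCl2, 3 U LDH, 10-20 µM MbtI; reactions started with CHA; triplicate.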

[5] = tested on: Mycobacterium tuberculosis; test: Antimycobacterial activity against Mycobacterium tuberculosis H37Rv; format: functional
Outline: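 MIC99 vs M. tuberculosis H37Rv on solid medium. Single colony grown in 7H9 + 10% OADC at 37 °C to exponential phase (~10^8 CFU/mL), diluted to ~10^6 CFU/mL, about 1 µL streaked onto plates with two-fold serial compound dilutions; MIC = lowest concentration inhibiting growth; triplicate.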

[6] = tested on: Mycobacterium tuberculosis; test: Inhibition of Mycobacterium tuberculosis salicylate synthase expressed in Escherichia coli BL21(DE3) using chorismic acid as substrate in presence of Triton-X-100 by l-lactic dehydrogenase enzyme coupled assay; outline: as §1
[7] = tested on: Mycobacterium tuberculosis; test: Inhibition of Mycobacterium tuberculosis salicylate synthase expressed in Escherichia coli BL21(DE3) using chorismic acid as substrate in presence of DTT by l-lactic dehydrogenase enzyme coupled assay
Outline: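 IC50 with 100 µM DTT present, to probe cysteine reactivity; LDH-coupled assay at 37 °C with 50 µM chorismic acid, 50 mM HEPES pH 8.0, 0.2 mM NADH, 10 mM MgCl2, 10-20 µM MbtI; fitted to single-site IC50 equation.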

In the case of O=C(O)c1ccc(-c2ccc(O)cc2)o1, the Activity [1] is reported as 96.3%.

With COc1ccc([N+](=O)[O-])cc1S(=O)(=O)Nc1cccc(C(=O)O)c1 the Activity [1] was 38.4% and the IC50 [2] was 77.6 µM.

In the case of N#Cc1ccc(-c2ccc(C(=O)O)o2)cc1, the Activity [1] is reported as 126%.

In the case of O=C(O)c1ccc(-c2cccc([N+](=O)[O-])c2)o1, the Activity [1] is reported as 50.2%.

Molecule COC(=O)c1ccc(-c2ccc([N+](=O)[O-])cc2)o1 has an Activity [1] of 71.1%.

Cc1nc(C(C)NC(=O)c2ccoc2)sc1C(=O)O (stereo unspecified) gave an Activity [1] of 109%.

For O=C(O)c1ccc(-c2ccc(C(=O)O)o2)cc1, the Activity [1] was 92.4%.

Molecule C/C=C(\Oc1cccc(C(=O)O)c1O)C(=O)O has an IC50 [2] of 11.6 µM.

O=C(O)c1ccc(-c2ccc(-c3nn[nH]n3)cc2)o1 showed an Activity [1] of 104%.

For O=C(O)c1ccc(-c2ccc(C(F)(F)F)cc2)o1, the Activity [1] was 66.3%.

For O=C(O)c1ccc([N+](=O)[O-])cc1Cl, the Activity [1] was 89.3%.

With COc1ccc(C(=O)O)cc1OCc1ccncc1 the Activity [1] was 104%.

With O=C(O)c1cccc(-c2ccc([N+](=O)[O-])cc2)c1 the Activity [1] was 36.8%.

In the case of O=C(O)c1ccc(-c2ccc([N+](=O)[O-])cc2)o1, the inhibition [3] is reported as “Active”, the Activity [1] is reported as 18.2% and the Ki [4] is reported as 5.3 µM. For the same molecule, the MIC99 [5] was 156 µM (≈ 36.4 µg/mL), the inhibition [6] was “Active” and the inhibition [7] was “Active”.

Molecule CS(=O)(=O)c1ccc(-c2ccc(C(=O)O)o2)cc1 has an Activity [1] of 98.5%.

Work on NS(=O)(=O)c1ccc(-c2ccc(C(=O)O)o2)cc1 yielded an Activity [1] of 84.6%.

Molecule O=C(O)c1ccc(-c2ccccc2Cl)o1 has an Activity [1] of 92.4%.

For O=C(O)c1ccc(-c2ccccc2)o1, the Activity [1] was 102%.

O=C(O)c1ccc(-c2ccc3c(c2)COC3=O)o1 showed an Activity [1] of 58%.

Work on O=C(O)c1ccc(-c2ccccc2[N+](=O)[O-])o1 yielded an Activity [1] of 55.1%.

Molecule O=C(O)c1ccc(-c2ccc3nonc3c2)o1 has an Activity [1] of 46.8%.

With Cc1cc(C(=O)O)c2ccc(F)cc2n1 the Activity [1] was 101%.

O=C(O)c1ccc(-c2ccc([N+](=O)[O-])cc2Cl)o1 showed an Activity [1] of 21.3% and an IC50 [2] of 21.1 µM.

Work on O=C(O)c1ccc(-c2ccncc2)o1 yielded an Activity [1] of 45%.
